According to ChEMBL document CHEMBL4602632, “Synthesis and anti-Mycobacterium tuberculosis activity of imide-β-carboline and carbomethoxy-β-carboline derivatives” (Eur J Med Chem, 2020):
Converted amounts (≈) assume the structure as drawn.

Assays:
[1] = tested on: Mycobacterium tuberculosis; assay: Antimycobacterial activity against Mycobacterium tuberculosis H37Rv assessed as reduction in bacterial growth incubated for 7 days by resazurin dye based assay; format: functional; details: 168 h
Method in brief: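 REMA broth microdilution: DMSO stocks diluted in 7H9-OADC, standardized inoculum added, final 0.98 to 250 μg/mL; 7 days at 35 °C in normal atmosphere, then 0.01% resazurin and a further 24 h at 35 °C. Read visually. MIC is the lowest concentration preventing the blue-to-pink change. Three independent assays on different days; isoniazid reference, medium, sterility and growth ±2.5% DMSO controls.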

[2] = Selectivity index, ratio of CC50 for African green monkey Vero cells to MIC for Mycobacterium tuberculosis 91; format: toxicity
[3] = Selectivity index, ratio of CC50 for African green monkey Vero cells to MIC for Mycobacterium tuberculosis 73A; format: toxicity
[4] = Selectivity index, ratio of CC50 for African green monkey Vero cells to MIC for Mycobacterium tuberculosis H37Rv; format: toxicity
Method in brief: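 Selectivity index computed as the CC50 from VERO MTT assay divided by the REMA MIC against H37Rv.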

[5] = Selectivity index, ratio of CC50 for African green monkey Vero cells to MIC for Mycobacterium tuberculosis BRF45; format: toxicity
[6] = Selectivity index, ratio of CC50 for African green monkey Vero cells to MIC for Mycobacterium tuberculosis 19; format: toxicity
[7] = Selectivity index, ratio of CC50 for African green monkey Vero cells to MIC for Mycobacterium tuberculosis BRF16; format: toxicity
[8] = Selectivity index, ratio of CC50 for African green monkey Vero cells to MIC for Mycobacterium tuberculosis 71A; format: toxicity
[9] = Selectivity index, ratio of CC50 for African green monkey Vero cells to MIC for Mycobacterium tuberculosis BRF14; format: toxicity
[10] = Cytotoxicity against African green monkey Vero cells assessed as reduction in cell viability incubated for 24 hrs by MTT assay; format: cell-based; details: chlorocebus sabaeus
Method in brief: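 VERO (ATCC CCL81) cells grown in DMEM with 10% FBS at 37 °C, 5% CO₂. Seeded at 5 × 10⁴ cells/well for 24 h, then exposed to 1.95–1000 μg/mL in DMEM for 24 h. Washed with PBS, MTT (2 mg/mL in PBS) added for 4 h, dissolved in DMSO, A550 read. CC50 is the highest concentration leaving 50% of cells viable versus control. Three independent assays.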

[11] = Selectivity index, ratio of CC50 for African green monkey Vero cells to MIC for Mycobacterium tuberculosis 3614; format: toxicity
[12] = Selectivity index, ratio of CC50 for African green monkey Vero cells to MIC for Mycobacterium tuberculosis BRF57; format: toxicity

## COC(=O)c1cc2c([nH]c3ccccc32)c(-c2ccccc2)n1
[1]
  MIC: > 828 µM

## COC(=O)c1cc2c([nH]c3ccccc32)c(-c2ccccc2Cl)n1
[1]
  MIC: > 744 µM

## COC(=O)c1cc2c([nH]c3ccccc32)c(-c2ccc(OC)cc2)n1
[1]
  MIC: 579 µM (≈ 192 µg/mL)

## COC(=O)c1cc2c([nH]c3ccccc32)c(-c2cccc([N+](=O)[O-])c2)n1
[1]
  MIC: 720 µM (≈ 250 µg/mL)

## COC(=O)c1cc2c([nH]c3ccccc32)c(-c2ccc(N(C)C)cc2)n1
[2]
  selectivity ratio: 6.96
[3]
  selectivity ratio: 13.9
[4]
  selectivity ratio: 3.48
[5]
  selectivity ratio: 13.9
[6]
  selectivity ratio: 13.9
[7]
  selectivity ratio: 3.48
[8]
  selectivity ratio: < 1.74
[1]
  MIC: 362 µM (≈ 125 µg/mL)
[9]
  selectivity ratio: 1.74
[10]
  CC50 at 24 h: 435 µM
[11]
  selectivity ratio: 13.5
[12]
  selectivity ratio: 3.48

## O=C(NN1C(=O)CCC1=O)c1cc2c([nH]c3ccccc32)c(-c2ccc(F)cc2)n1
[2]
  selectivity ratio: 2.16
[3]
  selectivity ratio: 8.64
[4]
  selectivity ratio: 2.16
[5]
  selectivity ratio: 8.64
[6]
  selectivity ratio: 4.32
[7]
  selectivity ratio: 4.32
[8]
  selectivity ratio: 2.16
[1]
  MIC: 311 µM (≈ 125 µg/mL)
[9]
  selectivity ratio: 4.32
[10]
  CC50 at 24 h: 270 µM
[11]
  selectivity ratio: 4.32
[12]
  selectivity ratio: 2.16

## O=C(NN1C(=O)C=CC1=O)c1cc2c([nH]c3ccccc32)c(-c2ccccc2)n1
[1]
  MIC: 654 µM (≈ 250 µg/mL)

## O=C(NN1C(=O)c2ccccc2C1=O)c1cc2c([nH]c3ccccc32)c(-c2ccccc2Cl)n1
[1]
  MIC: 536 µM (≈ 250 µg/mL)

## O=C(NN1C(=O)c2ccccc2C1=O)c1cc2c([nH]c3ccccc32)c(-c2cccc([N+](=O)[O-])c2)n1
[2]
  selectivity ratio: < 2.6
[3]
  selectivity ratio: 5.2
[4]
  selectivity ratio: 5.2
[5]
  selectivity ratio: 5.2
[6]
  selectivity ratio: 5.2
[7]
  selectivity ratio: 5.2
[8]
  selectivity ratio: < 2.6
[1]
  MIC: 262 µM (≈ 125 µg/mL)
[9]
  selectivity ratio: 2.6
[10]
  CC50 at 24 h: 650 µM
[11]
  selectivity ratio: 5.2
[12]
  selectivity ratio: < 2.6

## COC(=O)c1cc2c([nH]c3ccccc32)c(-c2ccc(O)c(OC)c2)n1
[1]
  MIC: 718 µM (≈ 250 µg/mL)

## O=C(NN1C(=O)C=CC1=O)c1cc2c([nH]c3ccccc32)c(-c2ccc(F)cc2)n1
[1]
  MIC: 625 µM (≈ 250 µg/mL)

## COc1ccc(-c2nc(C(=O)NN3C(=O)CCC3=O)cc3c2[nH]c2ccccc23)cc1
[1]
  MIC: > 604 µM

## CN(C)c1ccc(-c2nc(C(=O)NN3C(=O)c4ccccc4C3=O)cc3c2[nH]c2ccccc23)cc1
[1]
  MIC: > 526 µM

## O=C(NN1C(=O)c2ccccc2C1=O)c1cc2c([nH]c3ccccc32)c(-c2ccccc2)n1
[2]
  selectivity ratio: 7.2
[3]
  selectivity ratio: 14.4
[4]
  selectivity ratio: 7.2
[5]
  selectivity ratio: 14.4
[6]
  selectivity ratio: 14.4
[7]
  selectivity ratio: 7.2
[8]
  selectivity ratio: 7.2
[1]
  MIC: 289 µM (≈ 125 µg/mL)
[9]
  selectivity ratio: 7.2
[10]
  CC50 at 24 h: 900 µM
[11]
  selectivity ratio: 14.4
[12]
  selectivity ratio: 7.2

## O=C(NN1C(=O)c2ccccc2C1=O)c1cc2c([nH]c3ccccc32)c(-c2ccc(F)cc2)n1
[2]
  selectivity ratio: 6.1
[3]
  selectivity ratio: 12.2
[4]
  selectivity ratio: 6.1
[5]
  selectivity ratio: 12.2
[6]
  selectivity ratio: 12.2
[8]
  selectivity ratio: 6.1
[1]
  MIC: 278 µM (≈ 125 µg/mL)
[9]
  selectivity ratio: 12.2
[10]
  CC50 at 24 h: 762 µM
[11]
  selectivity ratio: 12.2
[12]
  selectivity ratio: 6.1

## COc1ccc(-c2nc(C(=O)NN3C(=O)c4ccccc4C3=O)cc3c2[nH]c2ccccc23)cc1
[1]
  MIC: > 541 µM

## COc1cc(-c2nc(C(=O)NN3C(=O)c4ccccc4C3=O)cc3c2[nH]c2ccccc23)ccc1O
[1]
  MIC: 523 µM (≈ 250 µg/mL)

## O=C(NN1C(=O)CCC1=O)c1cc2c([nH]c3ccccc32)c(-c2cccc([N+](=O)[O-])c2)n1
[1]
  MIC: > 583 µM

## COC(=O)c1cc2c([nH]c3ccccc32)c(-c2ccc(F)cc2)n1
[1]
  MIC: > 781 µM

## NNC(=O)c1ccncc1 [ISONIAZID]
[1]
  MIC: 0.06 µM (≈ 0.00823 µg/mL)
